The record followed here is ChEMBL document CHEMBL4665664, “Discovery of Orally Active Hydroxyethylamine Based SPPL2a Inhibitors” (ACS Med Chem Lett, 2019).

For data set [1], the target named is T1, Signal peptide peptidase-like 2A (Mus musculus, UniProt Q9JJF9).
T1 sequence (Q9JJF9 whole entry): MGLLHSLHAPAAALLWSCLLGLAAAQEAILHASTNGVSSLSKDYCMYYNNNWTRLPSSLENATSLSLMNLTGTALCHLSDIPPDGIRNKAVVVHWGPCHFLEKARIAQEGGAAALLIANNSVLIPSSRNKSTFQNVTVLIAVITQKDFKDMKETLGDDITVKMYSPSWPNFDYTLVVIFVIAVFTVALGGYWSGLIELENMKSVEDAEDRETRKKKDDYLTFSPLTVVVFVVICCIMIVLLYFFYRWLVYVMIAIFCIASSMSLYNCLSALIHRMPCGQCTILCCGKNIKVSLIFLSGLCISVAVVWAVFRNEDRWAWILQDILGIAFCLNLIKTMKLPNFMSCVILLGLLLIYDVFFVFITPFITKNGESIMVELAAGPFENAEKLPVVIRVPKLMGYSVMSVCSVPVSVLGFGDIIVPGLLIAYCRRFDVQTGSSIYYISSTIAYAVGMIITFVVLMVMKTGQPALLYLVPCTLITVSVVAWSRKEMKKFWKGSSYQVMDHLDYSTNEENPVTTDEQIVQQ
Put plainly: Inhibition of mouse SPPL2a cotransfected with EGFP-NLP-fused TNFalpha (1 to 77 residues)-NTF incubated for 24 hrs by Hoechst staining based Cellomics ArrayScan analysis.

In data set [2] the target is T2, Signal peptide peptidase-like 2B (Homo sapiens, UniProt Q8TCT7).
T2 sequence (Q8TCT7 whole entry): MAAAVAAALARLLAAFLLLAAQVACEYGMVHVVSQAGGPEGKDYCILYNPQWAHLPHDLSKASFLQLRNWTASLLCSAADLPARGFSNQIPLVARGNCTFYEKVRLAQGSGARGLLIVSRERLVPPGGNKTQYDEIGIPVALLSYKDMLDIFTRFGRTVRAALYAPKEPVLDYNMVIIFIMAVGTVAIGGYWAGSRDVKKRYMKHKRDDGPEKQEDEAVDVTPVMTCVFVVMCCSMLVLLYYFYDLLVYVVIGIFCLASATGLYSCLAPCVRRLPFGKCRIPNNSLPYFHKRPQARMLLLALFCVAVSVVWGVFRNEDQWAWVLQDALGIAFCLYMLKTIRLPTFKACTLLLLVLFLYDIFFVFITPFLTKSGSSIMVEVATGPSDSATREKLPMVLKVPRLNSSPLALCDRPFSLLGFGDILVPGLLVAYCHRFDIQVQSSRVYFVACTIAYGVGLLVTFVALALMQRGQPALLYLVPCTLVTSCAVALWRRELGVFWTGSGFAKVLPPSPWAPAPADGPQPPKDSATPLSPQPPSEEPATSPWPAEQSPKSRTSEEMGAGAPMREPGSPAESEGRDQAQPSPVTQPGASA
Put plainly: Inhibition of SPPL2b in human U2OS cells cotransfected with EGFP-labeled TNFalpha (1 to 76 residues)-NTF incubated for 24 hrs by Hoechst staining based Cellomics ArrayScan analysis. The format is cell-based.

Data set [3] in a line: Drug uptake in mouse spleen at 30 mg/kg, po measured after 4 hrs by LC/MS/MS analysis. The format is ADME, organism-based. The settings on record: read-out: Drug uptake. In a few lines:
(§1)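 Single oral dose of 10, 30 or 100 mg/kg in PEG300/D5W (3:1); total plasma and spleen concentrations measured at termination, 4 h post-dose; reported as means ± SEM.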

For another data set, the target named is Gamma-secretase. Put plainly: Inhibition of gamma-secretase (unknown origin) expressed in HEK293 cells cotransfected with Notch1-VP16-GAL4 fusion and Gal4 luciferase reporter plasmid incubated for 24 hrs by luciferase reporter gene assay luminescence assay. In kind it is cell-based, Homo sapiens.
The nature of data set [4]: Oral bioavailability in Balb/c mouse at 20 mg/kg by LC/MS/MS analysis. In kind it is ADME, organism-based. The note with it: in vivo. The method in brief: (§2)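 Balb/c mice dosed 5 mg/kg i.v. and 20 mg/kg p.o. in PEG300/D5W (3:1); plasma concentration profile taken as mean of three animals; PK parameters derived from these profiles.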
Data set [5] is described as follows: Dose normalized AUC in Balb/c mouse at 20 mg/kg, po by LC/MS/MS analysis. In kind it is ADME, organism-based. The note with it: in vivo. In a few lines: as §2
The target in data set [6] is T1, Signal peptide peptidase-like 2A. In words: Inhibition of SPPL2a in Balb/c mouse A20 cells assessed as […] in CD74/p8 NTF accumulation incubated for overnight by Western blot analysis. The format is cell-based. The method in brief:
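Endogenous CD74/p8 NTF processing in mouse B cell line A20 measured by quantitative Western blot; IC50 derived.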

A short description of data set [7]: Drug uptake in mouse spleen at 100 mg/kg, po measured after 4 hrs by LC/MS/MS analysis. In kind it is ADME, organism-based. The settings on record: read-out: Drug uptake. The method in brief: as §1
A short description of data set [8]: Half life in Balb/c mouse at 5 mg/kg, iv and 20 mg/kg, po by LC/MS/MS analysis. In kind it is ADME, organism-based. The note with it: in vivo. The method in brief: as §2
Data set [9] concerns the target T3, Signal peptide peptidase-like 2A (Mus musculus) (UniProt Q9JJF9).
T3 sequence (whole entry): T1 sequence (Q9JJF9 whole entry)
In words: Inhibition of SPPL2a in mouse whole blood assessed as […] in CD74/p8 NTF accumulation at 4 uM incubated for 5 hrs by flow cytometric analysis based assay. The format is tissue-based.

The nature of data set [10]: Volume of distribution in Balb/c mouse at 5 mg/kg, iv and 20 mg/kg, po by LC/MS/MS analysis. In kind it is ADME, organism-based. The settings on record: in vivo. In a few lines:
as §2

A short description of data set [11]: Total plasma concentration in mouse at 30 mg/kg, po measured after 4 hrs by LC/MS/MS analysis. The format is ADME, organism-based. In a few lines: as §1
A short description of data set [12]: Total plasma concentration in mouse at 100 mg/kg, po measured after 4 hrs by LC/MS/MS analysis. In kind it is ADME, organism-based. The method in brief:
as §1

Data set [13] can be described thus: Total plasma concentration in mouse at 10 mg/kg, po measured after 4 hrs by LC/MS/MS analysis. In kind it is ADME, organism-based. In a few lines:
as §1

Data set [14] can be described thus: Drug uptake in mouse spleen at 10 mg/kg, po measured after 4 hrs by LC/MS/MS analysis. In kind it is ADME, organism-based. The settings on record: read-out: Drug uptake. The method in brief:
as §1

Calls of active or inactive are those of the source. The rule behind the calls is not given here.

With `CC(C)(C)c1ccc(S(=O)(=O)N(C[C@H](O)[C@@H](N)c2ccc(OC(F)(F)F)cc2)C2CCC2)cc1`, the IC50 amounted to 5 nM in data set [1], 270 nM in [2], 1300 nM against Gamma-secretase and 150 nM in data set [6]. Also, the concentration at 4 h in [3] was 12.7 µM; in [7], 53.3 µM; in [11] it was 0.25 µM; in data set [12], 1.17 µM; in data set [13] it was 0.12 µM; in [14], 6 µM. In data set [4], this compound gave a bioavailability of 35%. For the same compound, the AUC/dose in [5] is 282 nM·h. In data set [8], the half-life was 5 h. In addition, in data set [9], the inhibition entry is “Active”. Besides, the Vd in data set [10] was found to be 12.3 L/kg.
